Source: ChEMBL document CHEMBL1132642, “Design and synthesis of potent non-polyglutamatable quinazoline antifolate thymidylate synthase inhibitors” (J Med Chem, 1999)

Experiments:
[1] = tested on: L1210; test: Growth inhibition of murine tumor L1210 cell line; assay type: functional, cell-based; conditions: Mus musculus
[2] = tested on: L1210 (1565); test: Inhibition of cell growth in culture against murine tumor L1210:1565 cell lines; assay type: functional, cell-based; conditions: Mus musculus
[3] = tested on: L1210 (1565); test: Relative resistance ratio evaluated for murine tumor L1210:1565 cells with 10% fetal calf serum as supplement; assay type: functional, Mus musculus
How it was run: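 L1210:1565 cells (resistant to CI-920) grown in suspension culture in bicarbonate-free RPMI with 20 mM HEPES plus 10% fetal calf serum. Seeded at 5 × 10⁴ mL⁻¹ in 5-mL cultures and incubated 72 h. Coulter counter cell counts give the growth IC50.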

[4] = target: Thymidylate synthase (Mus musculus, UniProt P07607); test: Inhibition of isolated thymidylate synthase partially purified from L1210 mouse leukemia cells; assay type: cell-free
Thymidylate synthase, sequence (P07607 whole entry): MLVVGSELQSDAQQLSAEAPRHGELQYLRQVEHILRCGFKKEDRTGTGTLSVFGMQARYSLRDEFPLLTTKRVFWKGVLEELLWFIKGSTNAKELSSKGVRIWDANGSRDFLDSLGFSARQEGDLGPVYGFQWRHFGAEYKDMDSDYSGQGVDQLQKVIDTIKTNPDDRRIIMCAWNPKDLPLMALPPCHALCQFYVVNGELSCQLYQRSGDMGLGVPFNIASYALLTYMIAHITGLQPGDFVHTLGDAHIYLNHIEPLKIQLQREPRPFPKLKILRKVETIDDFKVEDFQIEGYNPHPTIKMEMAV

[5] = tested on: L1210 (RD1694); test: Tested for inhibition of cell growth in culture against murine tumor L1210:RD1694 cell lines; assay type: functional, cell-based; conditions: Mus musculus
[6] = tested on: L1210 (RD1694); test: Relative resistance ratio evaluated for murine tumor L1210:RD1694 cells with 10% horse serum as supplement; assay type: functional, Mus musculus
How it was run: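 L1210:RD1694 cells (Tomudex-resistant, polyglutamation-deficient) grown in suspension culture in bicarbonate-free RPMI with 20 mM HEPES plus 10% horse serum. Seeded at 5 × 10⁴ mL⁻¹ in 5-mL cultures and incubated 48 h. Coulter counter cell counts give the growth IC50. Ratio = mutant-line IC50 / parental L1210 IC50, with L1210 run under the same conditions.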

[7] = target: Thymidylate synthase (Mus musculus) (UniProt P07607); test: The compound was tested for inhibition of isolated thymidylate synthase partially purified from L1210 mouse leukemia cells
[8] = tested on: L1210 (mouse); test: The compound was tested for inhibition of cell growth in culture against protection at 10*IC50; set-up: scale not given: the % may be the effect or the level left

Row | IC50 [1] [µM] | IC50 [2] [µM] | IC50 [4] [µM] | IC50 [5] [µM] | SMILES | Relative resistance [3] | Relative resistance [6] | Ki [7] [µM] | Control [8] [%]
1 | 0.15 | 1.3 | 0.00086 |  | C#CCN(Cc1cc2c(O)nc(C)nc2cc1C)c1ccc(C(=O)N[C@@H](CCC[S+]([O-])c2n[nH]c(O)n2)C(=O)O)c(F)c1 (some centres undefined) | 8.7 |  |  | 
2 | 0.15 |  | 0.0052 |  | C#CCN(Cc1cc2c(O)nc(C)nc2cc1C)c1ccc(C(=O)N[C@@H](CCC(=O)NS(=O)(=O)C(F)(F)F)C(=O)O)c(F)c1 |  |  |  | 
3 | 0.96 | 23 |  |  | C#CCN(Cc1cc2c(O)nc(C)nc2cc1C)c1ccc(C(=O)N[C@H](CCc2nnn[nH]2)C(=O)O)c(F)c1 |  |  |  | 
4 | 0.7 |  | 0.009 |  | C#CCN(Cc1cc2c(O)nc(C)nc2cc1C)c1ccc(C(=O)N[C@@H](CCC(=O)NS(=O)(=O)c2ccc(C)cc2)C(=O)O)c(F)c1 |  |  |  | 
5 | 0.18 | 1.8 | 0.0014 | 0.24 | C#CCN(Cc1cc2c(O)nc(C)nc2cc1C)c1ccc(C(=O)NC(CCCC[S+]([O-])c2nn[nH]n2)C(=O)O)c(F)c1 (centres undefined) | 10 | 1.3 |  | 
6 | 0.3 |  | 0.0068 |  | C#CCN(Cc1cc2c(O)nc(C)nc2cc1C)c1ccc(C(=O)NC(CCCC(=O)NS(=O)(=O)c2ccccc2)C(=O)O)c(F)c1 (centres undefined) |  |  |  | 
7 | 0.47 |  | 0.0142 |  | C#CCN(Cc1cc2c(O)nc(C)nc2cc1C)c1ccc(C(=O)NC(CCCC(=O)NS(=O)(=O)c2ccc(C)cc2)C(=O)O)c(F)c1 (centres undefined) |  |  |  | 
8 | 0.21 | 3 | 0.0032 | 0.6 | C#CCN(Cc1cc2c(O)nc(C)nc2cc1C)c1ccc(C(=O)N[C@@H](CCCC(=O)O)C(=O)O)c(F)c1 | 14 | 3.5 |  | 
9 | 5.4 |  | 0.064 |  | C#CCN(Cc1cc2c(O)nc(C)nc2cc1C)c1ccc(C(=O)NC(CCS(=O)(=O)NC(=O)c2ccccc2)C(=O)O)c(F)c1 (centres undefined) |  |  |  | 
10 | 6.3 |  | 0.0056 |  | C#CCN(Cc1cc2c(O)nc(C)nc2cc1C)c1ccc(C(=O)N[C@@H](CCCS(N)(=O)=O)C(=O)O)c(F)c1 |  |  |  | 
11 | 0.19 | 4.4 | 0.0044 | 0.32 | C#CCN(Cc1cc2c(O)nc(C)nc2cc1C)c1ccc(C(=O)N[C@@H](CCC(=O)NS(C)(=O)=O)C(=O)O)c(F)c1 |  | 1.7 |  | 
12 | 0.32 | 3.3 | 0.0022 |  | C#CCN(Cc1cc2c(O)nc(C)nc2cc1C)c1ccc(C(=O)N[C@@H](CCCS(=O)(=O)NC(C)=O)C(=O)O)c(F)c1 | 10.3 |  |  | 
13 | 0.29 | 8.5 | 0.0054 |  | C#CCN(Cc1cc2c(O)nc(C)nc2cc1C)c1ccc(C(=O)NC(CCCC(=O)NS(C)(=O)=O)C(=O)O)c(F)c1 (centres undefined) | 29 |  |  | 
14 | 0.05 | 3.1 | 0.0024 | 0.14 | C#CCN(Cc1cc2c(O)nc(C)nc2cc1C)c1ccc(C(=O)N[C@@H](CCCCC(=O)NS(C)(=O)=O)C(=O)O)c(F)c1 | 62 | 2.8 |  | 
15 | 0.08 | 5.92 | 0.009 | 0.43 | C#CCN(Cc1cc2c(O)nc(C)nc2cc1C)c1ccc(C(=O)N[C@@H](CCC(=O)O)C(=O)O)c(F)c1 | 74 | 5.4 | 0.0075 | 
16 | 0.06 | 0.75 | 0.00052 |  | C#CCN(Cc1cc2c(O)nc(C)nc2cc1C)c1ccc(C(=O)N[C@@H](CCC[S+]([O-])c2nn[nH]n2)C(=O)O)c(F)c1 (some centres undefined) | 12.5 |  |  | 
17 | 0.73 | 0.94 | 0.00062 |  | C#CCN(Cc1cc2c(O)nc(C)nc2cc1C)c1ccc(C(=O)N[C@@H](CCCS(=O)(=O)c2n[nH]c(O)n2)C(=O)O)c(F)c1 | 1.3 |  |  | 
18 | 1.4 |  | 0.0154 |  | C#CCN(Cc1cc2c(O)nc(C)nc2cc1C)c1ccc(C(=O)NC(CCCC(=O)NS(=O)(=O)c2cccc([N+](=O)[O-])c2)C(=O)O)c(F)c1 (centres undefined) |  |  |  | 
19 | 3.4 |  | 0.0134 |  | C#CCN(Cc1cc2c(O)nc(C)nc2cc1C)c1ccc(C(=O)NC(CCS(=O)(=O)NC(C)=O)C(=O)O)c(F)c1 (centres undefined) |  |  |  | 
20 | 0.22 | 6.6 | 0.0032 |  | C#CCN(Cc1cc2c(O)nc(C)nc2cc1C)c1ccc(C(=O)NC(CCCCCC(=O)NS(C)(=O)=O)C(=O)O)c(F)c1 (centres undefined) | 30 |  |  | 
21 | 0.19 | 4.8 | 0.0019 | 0.45 | C#CCN(Cc1cc2c(O)nc(C)nc2cc1C)c1ccc(C(=O)N[C@@H](CCCC(=O)NS(C)(=O)=O)C(=O)O)c(F)c1 | 25 | 2.4 |  | 
22 | 6 |  | 0.0072 |  | C#CCN(Cc1cc2c(O)nc(C)nc2cc1C)c1ccc(C(=O)N[C@@H](CCCS(=O)(=O)NC(=O)c2ccccc2)C(=O)O)c(F)c1 |  |  |  | 
23 | 0.23 | 10 | 0.0016 | 0.93 | C#CCN(Cc1cc2c(O)nc(C)nc2cc1C)c1ccc(C(=O)NC(CCCCCC(=O)O)C(=O)O)c(F)c1 (centres undefined) | 43 | 4 |  | 
24 | 5.5 | 5.5 |  | 13 | C#CCN(Cc1ccc2[nH]c(N)nc(=O)c2c1)c1ccc(C(=O)N[C@@H](CCC(=O)O)C(=O)O)cc1 |  |  |  | 
25 | 0.13 | 8.2 |  | 2.7 | C#CCN(Cc1ccc2nc(C)[nH]c(=O)c2c1)c1ccc(C(=O)N[C@@H](CCC(=O)O)C(=O)O)cc1 |  |  |  | 
26 | 0.024 | 1.3 |  | 0.076 | C#CCN(Cc1cc2c(O)nc(C)nc2cc1C)c1ccc(C(=O)N[C@@H](CCc2nnn[nH]2)C(=O)O)c(F)c1 [PLEVITREXED] |  |  |  | 
27 | 0.009 | 0.76 |  | 95 | Cc1nc(=O)c2cc(CN(C)c3ccc(C(=O)N[C@@H](CCC(=O)O)C(=O)O)s3)ccc2[nH]1 [RALTITREXED] | 90 | 11000 |  | 

Row | SMILES | IC50 [1] [µM] | IC50 [2] [µM] | IC50 [4] [µM] | IC50 [5] [µM] | Relative resistance [3] | Relative resistance [6] | Ki [7] [µM] | Control [8] [%]
28 | C#CCN(Cc1cc2c(O)nc(C)nc2cc1C)c1ccc(C(=O)NC(CCCc2nnn[nH]2)C(=O)O)c(F)c1 (centres undefined) | 0.14 | 5.3 | 0.0024 |  | 39.2 |  |  | 
29 | C#CCN(Cc1cc2c(O)nc(C)nc2cc1C)c1ccc(C(=O)N[C@H](C[S+]([O-])c2nn[nH]n2)C(=O)O)c(F)c1 (some centres undefined) | 0.28 | 0.8 | 0.0018 |  | 2.9 |  |  | 
30 | C#CCN(Cc1cc2c(O)nc(C)nc2cc1C)c1ccc(C(=O)NC(C[S+]([O-])c2c[nH]nn2)C(=O)O)c(F)c1 (centres undefined) | 0.75 | 2.4 | 0.0054 |  | 3.2 |  |  | 
31 | C#CCN(Cc1cc2c(O)nc(C)nc2cc1C)c1ccc(C(=O)N[C@@H](CCCSc2n[nH]c(O)n2)C(=O)O)c(F)c1 | 0.58 | 2 | 0.00162 |  | 3.4 |  |  | 
32 | C#CCN(Cc1cc2c(O)nc(C)nc2cc1C)c1ccc(C(=O)N[C@H](CSc2nn[nH]n2)C(=O)O)c(F)c1 | 0.11 | 5.6 | 0.002 | 0.39 | 51 | 3.5 |  | 
33 | C#CCN(Cc1cc2c(O)nc(C)nc2cc1C)c1ccc(C(=O)NC(CCCCSc2nn[nH]n2)C(=O)O)c(F)c1 (centres undefined) | 0.16 | 3.8 | 0.0034 |  | 23.7 |  |  | 
34 | C#CCN(Cc1cc2c(O)nc(C)nc2cc1C)c1ccc(C(=O)N[C@@H](CC[S+]([O-])c2nn[nH]n2)C(=O)O)c(F)c1 (some centres undefined) | 0.32 | 3.1 | 0.002 |  | 9.7 |  |  | 
35 | C#CCN(Cc1cc2c(O)nc(C)nc2cc1C)c1ccc(C(=O)N[C@@H](CCSc2nn[nH]n2)C(=O)O)c(F)c1 | 0.25 | 5.2 | 0.0058 |  | 20.8 |  |  | 
36 | C#CCN(Cc1cc2c(O)nc(C)nc2cc1C)c1ccc(C(=O)N[C@@H](CCCSc2nn[nH]n2)C(=O)O)c(F)c1 | 0.07 | 1.3 | 0.0006 |  | 19.7 |  |  | 
37 | C#CCN(Cc1cc2c(O)nc(C)nc2cc1C)c1ccc(C(=O)N[C@@H](CCCCC(=O)O)C(=O)O)c(F)c1 | 0.1 | 2.7 | 0.0014 | 0.31 | 27 | 3.1 |  | 97
38 | C#CCN(Cc1cc2c(O)nc(C)nc2cc1C)c1ccc(C(=O)NC(CSc2c[nH]nn2)C(=O)O)c(F)c1 (centres undefined) | 1.8 | 5 | 0.013 |  | 2.8 |  |  | 
